Laboratory results as given in ChEMBL document CHEMBL1156597, “Structure-activity relationship of kahalalide F synthetic analogues” (J Med Chem, 2008).

Columns and labels:
Format in all cases: functional, cell-based
[1] = tested on: SK-MEL-28; assay: Cytotoxicity against human SK-MEL-28 cells after 48 hrs by SRB assay
In short: (§1)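 Cells grown in RPMI 1640 with 10% FBS and penicillin/streptomycin at 37 °C and 5% CO₂, trypsinized, then seeded at 5 × 10³/well. After 18 h drug-free attachment, samples in DMSO/EtOH/PBS (0.5:0.5:99) were added for 48 h continuous exposure. Cells were fixed with cold TCA (1 h, 4 °C) and stained with SRB (10 min). Tris-solubilized stain read at 490 nm. Triplicate wells, mean ± SD; GI₅₀ derived.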

[2] = tested on: HT-29; assay: Cytotoxicity against human HT29 cells after 48 hrs by SRB assay; details: for GI50 / TGI / CC50: Homo sapiens, HT-29, 48 h; for CC50: read-out: LC50 (the source's name); in short: as §1
[3] = tested on: DU-145; assay: Cytotoxicity against human DU145 cells after 48 hrs by SRB assay; in short: as §1
[4] = tested on: A549; assay: Cytotoxicity against human A549 cells after 48 hrs by SRB assay; details: for LC50 / TGI / GI50: Homo sapiens, A549, 48 h; for GI50: read-out: GI50; in short: as §1

Question: Which Activity [1] does the source give for `C/C=C1\NC(=O)[C@H](Cc2ccccc2)NC(=O)[C@@H](C(C)C)NC(=O)[C@@H]([C@H](C)CC)NC(=O)[C@H](NC(=O)[C@H](NC(=O)[C@H](CCCN)NC(=O)[C@H]2CCCN2C(=O)[C@H](NC(=O)[C@@H](NC(=O)[C@@H](NC(=O)[C@H](NC(=O)CCC)C(C)C)[C@@H](C)O)C(C)C)C(C)C)[C@H](C)CC)[C@H](C)OC(=O)[C@H](C(C)C)NC1=O` here?
Answer: 3.48 ×10⁻⁶ M

Question: What about the Activity [2] of the same molecule?
Answer: 1.74 ×10⁻⁶ M

Question: What about the Activity [3] of the same molecule?
Answer: 1.74 ×10⁻⁶ M

Question: What about the Activity [4] of the same molecule?
Answer: 3.48 ×10⁻⁶ M

Question: With `C/C=C1\NC(=O)[C@H](Cc2ccccc2)NC(=O)[C@@H](C(C)C)NC(=O)[C@@H]([C@H](C)CC)NC(=O)[C@H](NC(=O)[C@H](NC(=O)[C@H](CCCN)NC(=O)[C@H]2CCCN2C(=O)[C@H](NC(=O)[C@@H](NC(=O)[C@@H](NC(=O)[C@H](NC(=O)CCCOC(=O)CCOC(C)=O)C(C)C)[C@@H](C)O)C(C)C)C(C)C)[C@H](C)CC)[C@H](C)OC(=O)[C@H](C(C)C)NC1=O` as the molecule, how does the Activity [1] read?
Answer: 6.33 ×10⁻⁷ M

Question: And the Activity [2]?
Answer: 6.33 ×10⁻⁷ M

Question: What about the Activity [3] of the same molecule?
Answer: 6.33 ×10⁻⁷ M

Question: And the Activity [4]?
Answer: 6.33 ×10⁻⁷ M

Question: What does the source list for `C/C=C1\NC(=O)[C@H](Cc2ccccc2)NC(=O)[C@@H](C(C)C)NC(=O)[C@@H]([C@H](C)CC)NC(=O)[C@H](NC(=O)[C@H](NC(=O)[C@H](CCCN)NC(=O)[C@H]2CCCN2C(=O)[C@H](NC(=O)[C@@H](NC(=O)[C@@H](NC(=O)[C@H](NC(C)=O)C(C)C)[C@@H](C)O)C(C)C)C(C)C)[C@H](C)CC)[C@H](C)OC(=O)[C@H](C(C)C)NC1=O`?
Answer: Activity [1]: 7.11 ×10⁻⁶ M; Activity [2]: 7.11 ×10⁻⁶ M; Activity [3]: 7.11 ×10⁻⁶ M; Activity [4]: 7.11 ×10⁻⁶ M

Question: Which Activity [1] does the source give for `C/C=C1\NC(=O)[C@H](Cc2ccccc2)NC(=O)[C@@H](C(C)C)NC(=O)[C@@H]([C@H](C)CC)NC(=O)[C@H](NC(=O)[C@H](NC(=O)[C@H](CCCN)NC(=O)[C@H]2CCCN2C(=O)[C@H](NC(=O)[C@@H](NC(=O)[C@@H](NC(=O)[C@H](NC(=O)[C@H](NC(=O)C(C)C)[C@H](C)CC)C(C)C)[C@@H](C)O)C(C)C)C(C)C)[C@H](C)CC)[C@H](C)OC(=O)[C@H](C(C)C)NC1=O` here?
Answer: 6.46 ×10⁻⁶ M

Question: And the Activity [2]?
Answer: 6.46 ×10⁻⁶ M

Question: What about the Activity [3] of the same molecule?
Answer: 6.46 ×10⁻⁶ M

Question: And the Activity [4]?
Answer: 6.46 ×10⁻⁶ M

Question: For `C/C=C1\NC(=O)[C@H](Cc2ccccc2)NC(=O)[C@@H](C(C)C)NC(=O)[C@@H]([C@H](C)CC)NC(=O)[C@H](NC(=O)[C@H](NC(=O)[C@H](CCCN)NC(=O)[C@H]2CCCN2C(=O)[C@H](NC(=O)[C@@H](NC(=O)[C@@H](NC(=O)[C@H](NC(=O)c2ccc3c(c2)OCO3)C(C)C)[C@@H](C)O)C(C)C)C(C)C)[C@H](C)CC)[C@H](C)OC(=O)[C@H](C(C)C)NC1=O`, which GI50 [2] is on record?
Answer: 0.413 µM

Question: What about the TGI [2] of the same molecule?
Answer: 0.514 µM

Question: And the CC50 [2]?
Answer: 0.409 µM

Question: And the LC50 [4]?
Answer: 1.33 µM

Question: And the TGI [4]?
Answer: 1.04 µM

Question: And the GI50 [4]?
Answer: 0.64 µM

Question: Which GI50 [2] does the source give for `C/C=C1\NC(=O)[C@H](Cc2ccccc2)NC(=O)[C@@H](C(C)C)NC(=O)[C@@H]([C@H](C)CC)NC(=O)[C@H](NC(=O)[C@H](NC(=O)[C@H](NC(=O)[C@@H](NC(=O)[C@@H](NC(=O)[C@H](NC(=O)CCCC(C)C)C(C)C)[C@@H](C)O)C(C)C)C(C)C)[C@H](C)CC)[C@H](C)OC(=O)[C@H](C(C)C)NC1=O` here?
Answer: 9.89 µM

Question: And the TGI [2]?
Answer: 61.6 µM

Question: And the CC50 [2]?
Answer: 30.6 µM

Question: And the LC50 [4]?
Answer: 11.3 µM

Question: What about the TGI [4] of the same molecule?
Answer: 20.8 µM

Question: And the GI50 [4]?
Answer: 23 µM

Question: What does the source list for `C/C=C1\NC(=O)[C@H](Cc2ccccc2)NC(=O)[C@@H](C(C)C)NC(=O)[C@@H]([C@H](C)CC)NC(=O)[C@H](NC(=O)[C@H](NC(=O)[C@H](NC(=O)CCCC(C)C)C(C)C)[C@H](C)CC)[C@H](C)OC(=O)[C@H](C(C)C)NC1=O`?
Answer: CC50 [2]: 40 µM; LC50 [4]: 14.8 µM
